Shown are actives, neighbours in structure and some others; about 1.7% of the full set was active somewhere.
rRNA inh HTS = selective bacterial rRNA inhibition in E. coli | GFP signal change (wild-type ribosome), % (test concentration not listed) | 1.6% of 350,000 active | E. coli WT GFP vs humanized-ribosome RFP mutants, fluorescence, 24 h; active compounds read low; DMSO median 0, no signal -100;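 active = significant combined selectivity score with lowered wild-type GFP, culture density cut under 30%, mutant RFP and density less affected; inactive = any of these conditions unmet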
Cneo AK release = Cryptococcus neoformans lysis via adenylate kinase release | C. neoformans lysis, adenylate kinase release luminescence, 4 h; normalised: neutral wells 0, clomiphene wells 100 | 0.2% of 360,000 active | lysis activity, % at 15 µM;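 active = mean lysis activity across replicates of at least 80%, whatever share of replicates individually reach that level; inactive = mean lysis activity below 80%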
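Assay system: Cryptococcus neoformans yeast cells / Dosing: single-point compound dose / Timing: 4 h at 37 °C static, read 1 h later / Measured by: luminescence of released adenylate kinase using an AK detection reagent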
CaV13 FRET inh = Disruptors of the CACNA1D IQ motif to Ca2+-dependent inactivation inhibitor domain association, primary screening, Förster resonance energy transfer in intact living …; inhibition, % at 12.3 µM; HEK cells, CFP/YFP FRET ICDI-IQ, plate reader, 10 min; percent FRET-ratio fall versus neutral wells; AID 743397; 0.098% of 340,000 active;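 active = mean replicate inhibition of at least 30% and at least 1% of replicates passing that level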
CFTR F508del cor = correctors of CFTR F508del function in bronchial epithelial cells; activity (quench increase), % at 7.58 µM; CFBE cells, YFP halide quenching; stimulated with forskolin plus potentiator P3; % fluorescence drop versus neutral controls; 0.36% of 350,000 active;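 active = mean added fluorescence quench of at least 8% versus neutral control, with both replicates also reaching 8%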;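 note: cells transiently co-express mutant CFTR-F508del with the halide-sensitive YFP; corrector assay measuring rescue of mutant channel to the surface after 24 h compound exposure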
Numbers stand for hits.

Screening C[C@@H]1CN([C@H](C)CO)C(=O)c2cc(C#CC3(O)CCCC3)cnc2O[C@H]1CN(C)C(=O)C1CC1 returned rRNA inh HTS inactive and CFTR F508del cor inactive.
`Cc1nc2c(C#N)c[nH]n2c(=O)c1CCO` gave rRNA inh HTS inactive, Cneo AK release inactive, CaV13 FRET inh inactive and CFTR F508del cor inactive.
CO[C@H]1CN(C)C(=O)c2cc(NC(=O)c3ccccc3F)ccc2OC[C@H](C)N(CC2CCOCC2)C[C@H]1C was read as rRNA inh HTS inactive, Cneo AK release 97.8 and CFTR F508del cor inactive.
Screening C[C@H](CO)N1C[C@H](C)[C@@H](CN(C)Cc2ccncc2)Oc2c(NC(=O)c3cnccn3)cccc2C1=O returned rRNA inh HTS inactive, Cneo AK release inactive and CFTR F508del cor inactive.
`O=C(/C=C/c1ccc([N+](=O)[O-])cc1)Nc1cccc(S(=O)(=O)NC2=NCCCCC2)c1` gave rRNA inh HTS -9.4, CaV13 FRET inh inactive and CFTR F508del cor inactive.
`CCOC(=O)Nc1ccc(C(=O)/C=C/c2ccccc2)cc1` gave rRNA inh HTS -26, Cneo AK release inactive, CaV13 FRET inh inactive and CFTR F508del cor inactive.
For CO[C@@H]1CN(C)C(=O)c2ccc(NC(=O)Cc3ccccc3)cc2OC[C@H](C)N(C(C)=O)C[C@H]1C the results were rRNA inh HTS inactive, Cneo AK release inactive and CFTR F508del cor inactive.
Screening CC1=C(C(=O)OCc2ccccc2)C(c2ccccc2)NC(=O)N1 (stereo not drawn) returned rRNA inh HTS inactive, Cneo AK release 80.3, CaV13 FRET inh inactive and CFTR F508del cor inactive.
`CCCC(=O)Nc1ccc2c(c1)OC[C@@H](C)N(CCC)C[C@@H](C)[C@@H](OC)CN(C)C2=O` gave rRNA inh HTS inactive, Cneo AK release inactive and CFTR F508del cor inactive.
For Cc1cc(Br)c(NC(=O)C(C)Sc2nnnn2C)c(Br)c1 (stereo not drawn) the results were rRNA inh HTS inactive, Cneo AK release inactive, CaV13 FRET inh inactive and CFTR F508del cor 12.
`O=C(CN1CCOCC1)NCC[C@@H]1CC[C@@H](NC(=O)c2ccccc2F)[C@@H](CO)O1` gave rRNA inh HTS inactive, Cneo AK release inactive and CFTR F508del cor inactive.
O=C(N/N=C/c1ccc2c(c1)OCO2)c1cc(-c2ccncc2)nc2ccccc12 was read as CaV13 FRET inh inactive.
Screening CCN(CC)S(=O)(=O)c1cc(NC(=O)Cn2ncc(Cl)c(Cl)c2=O)ccc1C returned rRNA inh HTS -26, CaV13 FRET inh inactive and CFTR F508del cor inactive.
For Cc1cc(OCCCCOc2ccc(S(N)(=O)=O)c(C)c2)ccc1S(N)(=O)=O the results were rRNA inh HTS -19, Cneo AK release inactive, CaV13 FRET inh inactive and CFTR F508del cor inactive.
Cc1ccc(-n2c(C3CC3c3ccc(Cl)cc3)n[nH]c2=S)cc1 (stereo not drawn) was read as rRNA inh HTS -33, Cneo AK release inactive, CaV13 FRET inh inactive and CFTR F508del cor inactive.
Screening COc1ccccc1-c1ccc(SCc2cccc(F)c2)nn1 returned rRNA inh HTS -30, CaV13 FRET inh inactive and CFTR F508del cor inactive.
For O=C(NN=Cc1ccc2c(c1)OCO2)C1CC1 the results were rRNA inh HTS inactive, Cneo AK release inactive, CaV13 FRET inh inactive and CFTR F508del cor inactive.
COc1ccccc1CN(C)C[C@@H]1OCc2cn(nn2)CCCC(=O)N([C@@H](C)CO)C[C@H]1C was read as rRNA inh HTS inactive and CFTR F508del cor inactive.
`Cc1cc(C(=O)N/N=C/c2ccc(N(C)C)cc2)c2ccccc2n1` gave rRNA inh HTS inactive, CaV13 FRET inh inactive and CFTR F508del cor 8.3.
Screening CCN(CC)c1ccc(/C=C(\C#N)C(N)=S)cc1 returned rRNA inh HTS -23, CaV13 FRET inh inactive and CFTR F508del cor inactive.
CCOC(=O)CCCc1ccc(/C(C)=N/NC(=S)NC)cc1 was read as rRNA inh HTS inactive, CaV13 FRET inh inactive and CFTR F508del cor inactive.
COc1ccc(NC(=O)Nc2cccc3c2O[C@@H](CN(C)C(=O)NC2CCCCC2)[C@@H](C)CN([C@H](C)CO)C3=O)cc1 was read as rRNA inh HTS inactive, Cneo AK release inactive and CFTR F508del cor inactive.
`Cc1cccc(N2CCN(S(=O)(=O)c3cc(-c4cc(C)no4)ccc3C)CC2C)c1` (stereo not drawn) gave rRNA inh HTS inactive, Cneo AK release inactive, CaV13 FRET inh inactive and CFTR F508del cor 11.
`S=C(Nc1ccc(Cl)cc1Cl)Nc1ccccc1Oc1ccccc1` gave Cneo AK release 360.
Screening O=C([C@@H]1[C@@H](CO)[C@@H]2Cn3c(cccc3=O)[C@@H]2N1CCC(F)(F)F)N1CCCCC1 returned rRNA inh HTS inactive and Cneo AK release 101.7.
Screening O=c1c2ccccc2oc2ccccc12 returned Cneo AK release inactive and CFTR F508del cor inactive.
`O=C(N[C@H]1CC[C@H](CCn2cc(-c3ccccn3)nn2)O[C@H]1CO)c1ccc(F)cc1` gave rRNA inh HTS inactive, Cneo AK release 83.1 and CFTR F508del cor inactive.
`CCOc1ccc2[nH]c3c(NCCC(C)C)ncnc3c2c1` gave rRNA inh HTS inactive, Cneo AK release inactive, CaV13 FRET inh inactive and CFTR F508del cor inactive.
Screening CN(C)CC#Cc1ccc([C@H]2[C@H]3CN(C(=O)C4CCCC4)CCCCN3[C@H]2CO)cc1 returned Cneo AK release inactive and CFTR F508del cor inactive.
`CCCC(=O)NC(c1ccc(Cl)cc1)c1ccc2cccnc2c1O` (stereo not drawn) gave rRNA inh HTS inactive, Cneo AK release inactive, CaV13 FRET inh inactive and CFTR F508del cor 15.1.
Screening CO[C@H]1CN(C)C(=O)c2cc(NC(C)=O)ccc2OC[C@H](C)N(C(=O)C2CCOCC2)C[C@H]1C returned rRNA inh HTS inactive, Cneo AK release inactive and CFTR F508del cor inactive.
For O=C(Nc1ccc2c(c1)OCO2)c1cc(-c2ccncc2)nc2ccccc12 the results were rRNA inh HTS -21.6, Cneo AK release inactive, CaV13 FRET inh inactive and CFTR F508del cor inactive.
Screening O=C(OCc1ccccn1)c1ccc(COc2ccc3ccccc3c2)o1 returned rRNA inh HTS -26, Cneo AK release inactive, CaV13 FRET inh inactive and CFTR F508del cor inactive.
`N#CC1=C(SCC(=O)Nc2nccs2)NC(=O)CC1c1ccccc1` (stereo not drawn) gave rRNA inh HTS -28, Cneo AK release inactive, CaV13 FRET inh inactive and CFTR F508del cor inactive.
Screening Cc1ccc(S(=O)(=O)N(C)C[C@@H]2Oc3c(NC(=O)c4ccncc4)cccc3C(=O)N([C@H](C)CO)C[C@@H]2C)cc1 returned rRNA inh HTS inactive, Cneo AK release inactive and CFTR F508del cor inactive.
`CCc1ccc(/C=N/NC(=O)c2cc(-c3cccc([N+](=O)[O-])c3)n[nH]2)cc1` gave rRNA inh HTS -19.2, Cneo AK release inactive, CaV13 FRET inh inactive and CFTR F508del cor inactive.
